According to article PMC11837772 (RSC Advances, 2025):
“Also recorded” adds a separate entry of the source. Where two headings read alike, the source gives them in different places.

Experiments:
[1] = system: L. donovani promastigotes; assay: Primary screening against L. donovani promastigotes; assay type: cell-based; settings: Leishmania donovani, 48 h, read-out: % inhibition (48 h)
Outline: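 Promastigotes at 2 × 10^6 cells per mL in RPMI at 26 °C were given test compound at 100 μM, with DMSO (0.2%) as solvent, an amphotericin B reference and a medium-only control. Viability was read by MTT and expressed as % inhibition.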

[2] = system: L. donovani promastigotes; assay: IC50 from dose-dependent anti-promastigote activity; assay type: cell-based, Leishmania donovani; settings: 72 h, read-out: IC50 against L. donovani promastigotes
Outline: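 Log-phase promastigotes (26 °C, M199 with 10% heat-inactivated FBS) were exposed to graded concentrations of test compound, and viability was read by MTT. Percentage viability was calculated as treated/untreated mean × 100. IC50 was extrapolated from the % viability versus concentration plot, from triplicate experiments as mean ± SEM.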

Cytotoxicity assay = assay type: cell-based, human; settings: human, THP-1 human monocytic cells, pH 7.4, Log CC50, THP-1 human monocytic cells, 72 h, MTT
Outline: (§1)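 THP-1 cells in RPMI with 10% FBS were seeded at 1 × 10^6 cells per mL and held 24 h at 37 °C in humidified CO2. Medium was then replaced with test compound or standard at 100, 50, 25, 12.5 and 6.25 μM for 72 h. Viability was read by MTT (0.5 mg mL−1, 4 h, 37 °C), with formazan dissolved in DMSO and absorbance at 570 nm.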

[3] = system: THP-1 human monocytic cells; assay: Cytotoxicity assay; assay type: cell-based; settings: for Log CC50 / CC50: THP-1 human monocytic cells, 72 h, MTT; for CC50: unit printed in Table 5 only
Outline: as §1

[4] = system: intracellular L. donovani amastigotes; assay: Intracellular amastigotes assay in infected macrophages; assay type: cell-based, Leishmania donovani; settings: for Percentage Reductions (%) in intracellular amastigotes: 72 h; for SI (selectivity index): CC50 (THP-1) / IC50 (intracellular amastigotes)
Outline: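 Macrophages (5 × 10^4 per chamber) adhered 2 h at 37 °C in 5% CO2, were washed with serum-free RPMI, then infected overnight with metacyclic L. donovani at 10:1 in complete RPMI 1640. Free promastigotes were washed off after 24 h, and test compound was added in duplicate for 72 h at 37 °C in 5% CO2. Giemsa-stained amastigotes per 100 macrophages were counted and expressed as a percentage of the untreated control mean.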

papain = target: T1, papain (Carica papaya, UniProt P00784); assay: In vitro cysteine protease inhibition assay; assay type: biochemical
T1 sequence (P00784 134-345): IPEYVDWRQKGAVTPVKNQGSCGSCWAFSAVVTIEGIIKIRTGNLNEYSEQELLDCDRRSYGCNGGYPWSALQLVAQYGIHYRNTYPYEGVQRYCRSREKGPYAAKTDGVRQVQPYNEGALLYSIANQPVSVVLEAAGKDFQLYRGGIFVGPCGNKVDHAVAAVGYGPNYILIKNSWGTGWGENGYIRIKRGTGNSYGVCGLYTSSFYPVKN
Outline: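 Papain was run in activation buffer of sodium acetate (pH 5.5), 8 mM DTT and 4 mM EDTA, with papain […], 10 μM Bz-Arg-AMC and inhibitor at 0–32 μM (dissolved in DMSO). AMC release was followed by fluorescence (excitation 345 nm, emission 440 nm) for 120 min. IC50 came from the straight-line fit of % residual activity versus log[inhibitor].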

[5] = system: L. donovani promastigotes; assay: Cellular morphological alteration of promastigotes; assay type: cell-based, Leishmania donovani; settings: 48 hours, contrast microscope 40× objective
Outline: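 Exponential-phase promastigotes (grown at 26 °C in M199 with 10% heat-inactivated FBS) at 2 × 10^6 cells per mL were incubated without or with test compound or reference drug at 1 μM for 48 h. Cell shape was examined by contrast/light microscopy (40× objective) at 0 and 48 h and scored for programmed-cell-death-type morphology.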

SARS-CoV-2 3CL protease = settings: read-out: IC50 against SARS-CoV-2 3CL protease; cited from earlier work
L. donovani = settings: read-out: IC50 against L. donovani; ref Ahmed H. E. Hassan and his team; cited from earlier work
[6] = preliminary cytotoxicity assessments; ref Ahmed H. E. Hassan and his team; cited from earlier work
[7] = serial dilutions starting at 25 μM, MTT

Molecule: CC/C(=C\c1ccc(OCC(=O)NC(Cc2ccccc2)C(=O)N2CCOCC2)cc1)[N+](=O)[O-] (stereo not drawn) [14a, (E)-N-(1-Morpholino-1-oxo-3-phenylpropan-2-yl)-2-(4-(2-nitrobut-1-en-1-yl)phenoxy)acetamide]
- inhibition at 100 µM [1]: 84.8%
- IC50 ([2]; Leishmania donovani): 11.9 µM
- CC50 at 72 h (Cytotoxicity assay): 28.7 µM
- cytotoxicity to mammalian macrophages ([3]; even at a concentration of 28 μM): negligible cytotoxicity; also recorded: insignificant cytotoxicity
- Percentage Reductions (%) in intracellular amastigotes ([4]; 3.125 μM): 37.2%
- Percentage Reductions (%) in intracellular amastigotes ([4]; 6.25 μM): 44.1%
- Percentage Reductions (%) in intracellular amastigotes ([4]; 12.5 μM): 57.5%
- SI (selectivity index) [4]: 3.55
- IC50 (papain): 9.63 ± 0.28 µM
- morphological changes of treated promastigotes [5]: notable morphological alterations

Molecule: CC/C(=C\c1ccc(OCC(=O)N[C@@H](Cc2ccccc2)C(=O)NCC(=O)OC)cc1)[N+](=O)[O-] [14i, Methyl (E)-(2-(4-(2-nitrobut-1-en-1-yl)phenoxy)acetyl)phenylalanylglycinate]
- inhibition at 100 µM [1]: 84.5%
- IC50 ([2]; Leishmania donovani): 5.3 µM
- CC50 at 72 h (Cytotoxicity assay): 5.15 µM

Molecule: CC/C(=C\c1ccc(OCC(=O)N[C@@H](Cc2c[nH]c3ccccc23)C(=O)N[C@@H](C)C(=O)OC)cc1)[N+](=O)[O-] [14j, Methyl (E)-(2-(4-(2-nitrobut-1-en-1-yl)phenoxy)acetyl)tryptophylalaninate]
- inhibition at 100 µM [1]: 65.5%

Molecule: CC/C(=C\c1ccc(OCC(=O)N[C@@H](Cc2ccccc2)C(=O)N[C@@H](C)C(=O)OC)cc1)[N+](=O)[O-] [14k, Methyl (E)-(2-(4-(2-nitrobut-1-en-1-yl)phenoxy)acetyl)phenylalanylalaninate]
- inhibition at 100 µM [1]: 54.8%

Molecule: C[C@@H]1[C@H](O)[C@@H](C)/C=C/C=C/C=C/C=C/C=C/C=C/C=C/[C@H](O[C@@H]2O[C@H](C)[C@@H](O)[C@H](N)[C@@H]2O)C[C@@H]2O[C@](O)(C[C@@H](O)C[C@@H](O)[C@H](O)CC[C@@H](O)C[C@@H](O)CC(=O)O[C@H]1C)C[C@H](O)[C@H]2C(=O)O [AmphoB, Amphotericin B, reference compound]
- inhibition at 100 µM [1]: 78.5%
- IC50 ([2]; Leishmania donovani): 3.07 µM
- Percentage Reductions (%) in intracellular amastigotes ([4]; 3.125 μM): 52.3%
- Percentage Reductions (%) in intracellular amastigotes ([4]; 6.25 μM): 63.2%
- Percentage Reductions (%) in intracellular amastigotes ([4]; 12.5 μM): 85.5%
- SI (selectivity index) [4]: 3.48

Molecule: O=[N+]([O-])C=Cc1ccc([N+](=O)[O-])cc1 [compound 2, 4-nitro-β-nitrostyrene]
- IC50 (SARS-CoV-2 3CL protease): 0.73 µM

Molecule: CCCCCCCC/C=C\CCCCCCCCCCCCOP(=O)([O-])OCC[N+](C)(C)C [erufosine]
- IC50 (L. donovani): 9.8 µM
- CC50 [6]: 19.4 µM

Molecule: (E)-1-(2-(Morpholine-4-carbonyl)pyrrolidin-1-yl)-2-(4-(2-nitrobut-1-en-1-yl)phenoxy) ethan-1-one [14b]
- IC50 [2, 7]: 16.8 µM
- Log CC50 [3]: 0.7734
- CC50 [3]: 5.93 µM

Molecule: (E)-2-(4-(2-Nitrobut-1-en-1-yl)phenoxy)-1-(2-(thiomorpholine-4-carbonyl)pyrrolidin-1-yl)ethan-1-one [14d]
- IC50 [2, 7]: 7.56 µM
- Log CC50 [3]: 0.5025
- CC50 [3]: 3.18 µM

Molecule: (E)-2-(4-(2-Nitrobut-1-en-1-yl)phenoxy)-N-(1-oxo-3-phenyl-1-thiomorpholinopropan-2-yl)acetamide [14c]
- IC50 [2, 7]: 7.24 µM
- Log CC50 [3]: 0.5684
- CC50 [3]: 3.7 µM

Molecule: Methyl (E)-(2-(1H-indol-3-yl)-2-(2-(4-(2-nitrobut-1-en-1-yl)phenoxy)acetamido)acetyl)valinate [14h]
- IC50 [2, 7]: 10 µM
- Log CC50 [3]: 1.109
- CC50 [3]: 12.9 µM
